From ChEMBL document CHEMBL3397044, “Discovery and in vitro and in vivo profiles of N-ethyl-N-[2-[3-(5-fluoro-2-pyridinyl)-1H-pyrazol-1-yl]ethyl]-2-(2H-1,2,3-triazol-2-yl)-benzamide as a novel class of dual orexin receptor antagonist” (Bioorg Med Chem, 2015)

What was measured:
[1] = molecular target: T1, Orexin receptor type 2 (Homo sapiens) (UniProt O43614); assay: Antagonist activity against human OX2 receptor expressed in CHO cells assessed as reduction in [Ala6,12]orexin-A-induced intracellular Ca2+ mobilization incubated for 30 mins by Fluo-4 AM dye based fluorescence assay; format: functional, cell-based
T1 sequence (whole entry): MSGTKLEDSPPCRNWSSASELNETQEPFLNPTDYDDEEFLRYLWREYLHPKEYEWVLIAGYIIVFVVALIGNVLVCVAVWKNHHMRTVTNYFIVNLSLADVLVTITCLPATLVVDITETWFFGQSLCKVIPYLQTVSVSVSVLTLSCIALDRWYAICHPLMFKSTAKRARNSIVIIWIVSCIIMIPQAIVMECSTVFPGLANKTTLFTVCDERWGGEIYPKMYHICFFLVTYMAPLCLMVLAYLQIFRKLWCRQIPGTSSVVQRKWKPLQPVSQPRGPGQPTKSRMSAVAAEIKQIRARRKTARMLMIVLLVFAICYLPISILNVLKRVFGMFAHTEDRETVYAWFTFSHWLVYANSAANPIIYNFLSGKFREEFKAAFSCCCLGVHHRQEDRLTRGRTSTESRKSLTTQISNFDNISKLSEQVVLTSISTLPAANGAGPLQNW
Summary of the method: (§1)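 Cells seeded 2.4 × 10⁴/well, cultured 18 h. Loaded with Fluo-4 AM (0.5 µM final) in HBSS, 20 mM HEPES, 0.1% BSA, 2.5 mM probenecid, 0.2 mg/mL amaranth, pH 7.4, 37 °C 1 h. Washed, then antagonist for 30 min at room temperature. Peak minus basal fluorescence normalized to the [Ala6,12]orexin-A maximum. Kb = IC50/(1+[L]/EC50). At least three independent runs in duplicate.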

[2] = molecular target: T2, Orexin/Hypocretin receptor type 1 (Homo sapiens) (UniProt O43613); assay: Antagonist activity against human OX1 receptor expressed in CHO cells assessed as reduction in [Ala6,12]orexin-A-induced intracellular Ca2+ mobilization incubated for 30 mins by Fluo-4 AM dye based fluorescence assay; format: functional, cell-based; summary of the method: as §1
T2 sequence (whole entry): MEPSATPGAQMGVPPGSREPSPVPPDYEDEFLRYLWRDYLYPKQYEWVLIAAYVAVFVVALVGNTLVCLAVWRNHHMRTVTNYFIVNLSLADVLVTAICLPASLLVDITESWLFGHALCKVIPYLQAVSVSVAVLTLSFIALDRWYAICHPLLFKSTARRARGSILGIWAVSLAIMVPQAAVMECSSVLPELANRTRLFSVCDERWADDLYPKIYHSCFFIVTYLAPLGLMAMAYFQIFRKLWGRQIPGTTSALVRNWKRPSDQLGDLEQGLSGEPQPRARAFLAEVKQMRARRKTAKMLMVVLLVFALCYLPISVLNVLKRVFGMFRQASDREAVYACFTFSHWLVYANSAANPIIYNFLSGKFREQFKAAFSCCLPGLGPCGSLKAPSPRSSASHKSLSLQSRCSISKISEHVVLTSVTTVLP

[3] = Half life in human; format: ADME, organism-based; conditions: in vivo
[4] = Drug metabolism in human liver microsomes at 5 uM after 15 mins; format: ADME; conditions: read-out: Drug metabolism
Summary of the method: (§2)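 Liver microsomes at 1 mg protein/mL with 5 µM compound, incubated 15 min. Value reported as percentage of compound metabolized.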

[5] = Oral bioavailability in dog at 3 mg/kg; format: ADME, organism-based, Canis lupus familiaris; conditions: in vivo
Summary of the method: (§3)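 Fasted male rats dosed orally at 10 mg/kg, and male dogs at 3 mg/kg (n = 3). Tmax read from the oral profile. F calculated against the iv arm (rat 2 mg/kg, dog 0.5 mg/kg).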

[6] = Oral bioavailability in Sprague-Dawley rat at 30 mg/kg; format: ADME, organism-based; conditions: in vivo
[7] = Half life in Sprague-Dawley rat at 2 mg/kg, iv; format: ADME, organism-based; parameters: dose 2 mg/kg, route intravenous; conditions: in vivo
Summary of the method: (§4)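 Fasted male Sprague–Dawley rats (n = 3) given 2 mg/kg iv. Vd and CL taken from the iv profile. T1/2 calculated as ln2·Vd/CL.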

[8] = Drug metabolism in dog liver microsomes at 5 uM after 15 mins; format: ADME, Canis lupus familiaris; conditions: read-out: Drug metabolism; summary of the method: as §2
[9] = Ratio of drug level in CSF to plasma in Sprague-Dawley rat at 30 mg/kg, ip; format: ADME, organism-based; parameters: dose 30 mg/kg, route intraperitoneal
Summary of the method: (§5)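 Male rats dosed ip at 30 mg/kg. Drug concentrations measured in brain, CSF and plasma, and reported as brain/plasma and CSF/plasma ratios.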

[10] = Tmax in Sprague-Dawley rat at 30 mg/kg, po; format: ADME, organism-based; parameters: dose 30 mg/kg, route oral; conditions: in vivo
[11] = Drug metabolism in rat liver microsomes at 5 uM after 15 mins; format: ADME; conditions: read-out: Drug metabolism; summary of the method: as §2
[12] = Clearance in Sprague-Dawley rat at 2 mg/kg, iv; format: ADME, organism-based; parameters: dose 2 mg/kg, route intravenous; conditions: in vivo; summary of the method: as §4
[13] = Tmax in dog at 3 mg/kg, po; format: ADME, organism-based, Canis lupus familiaris; parameters: dose 3 mg/kg, route oral; conditions: in vivo; summary of the method: as §3
[14] = Clearance in dog at 0.5 mg/kg, iv; format: ADME, organism-based, Canis lupus familiaris; parameters: dose 0.5 mg/kg, route intravenous; conditions: in vivo
Summary of the method: (§6)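 Male dogs given 0.5 mg/kg iv (n = 3). Vd and CL derived from the iv profile. T1/2 = ln2·Vd/CL.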

[15] = Ratio of drug level in brain to plasma in Sprague-Dawley rat at 30 mg/kg, ip; format: ADME, organism-based; parameters: dose 30 mg/kg, route intraperitoneal; conditions: read-out: BPR; summary of the method: as §5
[16] = Volume of distribution in Sprague-Dawley rat at 2 mg/kg, iv; format: ADME, organism-based; parameters: dose 2 mg/kg, route intravenous; conditions: in vivo; summary of the method: as §4
[17] = Volume of distribution in dog at 0.5 mg/kg, iv; format: ADME, organism-based, Canis lupus familiaris; parameters: dose 0.5 mg/kg, route intravenous; conditions: in vivo; summary of the method: as §6
[18] = Half life in dog at 0.5 mg/kg, iv; format: ADME, organism-based, Canis lupus familiaris; parameters: dose 0.5 mg/kg, route intravenous; conditions: in vivo; summary of the method: as §6
[19] = tested on: Rattus norvegicus; assay: Toxicity in Wistar rat assessed as effect on rotarod performance at 10 mg/kg, ip administered 30 mins prior to the test by rotarod test; format: organism-based; parameters: dose 10 mg/kg, route intraperitoneal; conditions: in vivo, 0.5 h

Row | SMILES | Kb [1] [nM] | Kb [2] [nM] | other results
1 | Cc1ccc(-n2nccn2)c(C(=O)N(CCn2ccc(-c3ccc(F)cn3)n2)C(C)C)c1 | 37.9 | 38.5 | –
2 | CCN(CCn1ccc(-c2cccc(C)n2)n1)C(=O)c1cc(C)ccc1-n1nccn1 | 1.96 | 0.41 | –
3 | CCN(CCn1ccc(-c2ccc(F)cc2)n1)C(=O)c1cc(C)ccc1-n1nccn1 | 1.25 | 0.32 | –
4 | CCN(CCc1noc(-c2ccc(F)cn2)n1)C(=O)c1cc(C)ccc1-n1nccn1 | 23 | 8.09 | –
5 | Cc1ccc(-n2nccn2)c(C(=O)N2CCN(c3nc4cc(Cl)ccc4o3)CC[C@H]2C)c1 [SUVOREXANT] | – | – | half-life [3]: 540 min
6 | CCN(CCc1cc(-c2ccc(F)cn2)no1)C(=O)c1cc(C)ccc1-n1nccn1 | 32.2 | 45.5 | –
7 | Cc1nc(C(=O)N2CCCC[C@H]2CNC(=O)c2cccc3occc23)c(-c2ccc(F)cc2)s1 [SB-649868] | – | – | half-life [3]: 204 min
8 | CCN(CCn1ccc(-c2ccc(F)cn2)n1)C(=O)c1cc(F)ccc1-n1nccn1 | 11.4 | 6.67 | metabolised at 0.25 h, 5 µM [4]: 35.3%
9 | CCN(CCn1ccc(-c2ccc(F)cn2)n1)C(=O)c1cc(C)ccc1-c1ncccn1 | 4.01 | 2.52 | bioavailability [5]: 100%; metabolised at 0.25 h, 5 µM [4]: 19.7%; bioavailability [6]: 4.62%; half-life [7]: 19.1 min; metabolised at 0.25 h, 5 µM [8]: 10.1%; Kp [9]: 0.03; Tmax [10]: 40 min; metabolised at 0.25 h, 5 µM [11]: 97.3%; clearance [12]: 65.2 mL/min/kg; Tmax [13]: 30 min; clearance [14]: 13.1 mL/min/kg; Kp [15]: 0.13; Vd [16]: 1.79 L/kg; Vd [17]: 1.29 L/kg; half-life [18]: 67.8 min
10 | Cc1ccc(-c2nc3ccc(C)cn3c2CC(=O)N(C)C)cc1 [ZOLPIDEM] | – | – | Activity [19]: Toxic
11 | CCN(CCn1ccc(-c2ccc(F)cn2)n1)C(=O)c1cc(C)ccc1-n1nccn1 | 0.89 | 0.43 | metabolised at 0.25 h, 5 µM [4]: 35%
12 | CCN(CCn1ccc(-c2ccc(C(F)(F)F)cn2)n1)C(=O)c1cc(C)ccc1-n1nccn1 | 902 | 48.6 | –
13 | CCN(CCn1ccc(-c2ccc(F)cn2)n1)C(=O)c1cc(OC)ccc1-n1nccn1 | 638 | 119 | –
14 | CCN(CCn1ccc(-c2ccc(F)cn2)n1)C(=O)c1cc(Cl)ccc1-n1nccn1 | 2.82 | 1.48 | metabolised at 0.25 h, 5 µM [4]: 46.9%
15 | Cc1ccc(-n2nccn2)c(C(=O)NCCn2ccc(-c3ccc(F)cn3)n2)c1 | 376 | 152 | –
16 | CCN(CCn1ccc(-c2cccc(C(F)(F)F)n2)n1)C(=O)c1cc(C)ccc1-n1nccn1 | 3.92 | 3.19 | –
17 | CCN(CCn1ccc(-c2cc(C(F)(F)F)ccn2)n1)C(=O)c1cc(C)ccc1-n1nccn1 | 66.4 | 28 | –
18 | CCN(CCc1cc(-c2ccc(F)cn2)on1)C(=O)c1cc(C)ccc1-n1nccn1 | 19.8 | 15.2 | –
19 | Cc1ccc(-n2nccn2)c(C(=O)N(C)CCn2ccc(-c3ccc(F)cn3)n2)c1 | 8.58 | 2.27 | –
20 | CCN(CCn1cc(-c2ccc(F)cn2)cn1)C(=O)c1cc(C)ccc1-n1nccn1 | 7.22 | 3.81 | –
